In brackets after ≈: the same amount, converted by molar mass.
Columns and labels:
[1] = tested on: Human immunodeficiency virus 1; assay: Antiviral activity against pseudovirus HIV-1 HXB-2 harboring Env F468L mutant infected in human U87.CD4.CXCR4 cells assessed as reduction in viral infection pretreated for 30 mins before viral infection and measured after 3 days by luciferase based assay; assay type: functional, cell-based, M:B_HXB2R
Procedure, shortened: (§1)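 Pseudoviruses made in HEK293T by co-transfecting an Env-deleted backbone (pSG3Δenv or pNL4-3.Luc.R-.E-) with an HXB-2 Env plasmid carrying single or double substitutions; Env sequences confirmed by sequencing. Virus pretreated 30 min with graded compound, added to U87-CD4-CXCR4 cells (1 × 10⁴/well, plated overnight), incubated 3 days. Cells lysed, luciferase measured, IC50 calculated.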

[2] = tested on: Human immunodeficiency virus 1; assay: Antiviral activity against clinical isolate HIV-1 RU570 infected in human PBMC cells assessed as reduction in viral transmission to TZM-bl cells pretreated for 1 hr before viral transmission and further incubated for 48 hrs by luciferase based assay; assay type: functional, cell-based; conditions: Human immunodeficiency virus 1, RU570, PBMC
[3] = tested on: Human immunodeficiency virus 1; assay: Antiviral activity against pseudovirus HIV-1 HXB-2 harboring Env M426L mutant infected in human U87.CD4.CXCR4 cells assessed as reduction in viral infection pretreated for 30 mins before viral infection and measured after 3 days by luciferase based assay; assay type: functional, cell-based, M:B_HXB2R; procedure, shortened: as §1
[4] = tested on: Human immunodeficiency virus 1; assay: Antiviral activity against pseudovirus HIV-1 HXB-2 harboring Env S375W mutant infected in human U87.CD4.CXCR4 cells assessed as reduction in viral infection pretreated for 30 mins before viral infection and measured after 3 days by luciferase based assay; assay type: functional, cell-based, M:B_HXB2R; procedure, shortened: as §1
[5] = tested on: Human immunodeficiency virus 1; assay: Antiviral activity against clinical isolate HIV-1 92US073 infected in human PBMC cells assessed as reduction in viral transmission to TZM-bl cells pretreated for 1 hr before viral transmission and further incubated for 48 hrs by luciferase based assay; assay type: functional, cell-based; conditions: Human immunodeficiency virus 1, 92US073, PBMC
Procedure, shortened: (§2)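 PBMC from healthy HIV-negative donors infected with replication-competent virus in the presence of 30 μg/ml DEAE-dextran. On day 4 post-infection, cells washed free of virus and counted. 2 × 10⁴ infected PBMC/well pretreated with escalating compound for 1 h at 37 °C, then co-cultured 48 h with TZM-bl targets (10⁴/well, plated 24 h before). TZM-bl lysed, luciferase read, IC50 calculated.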

[6] = tested on: Human immunodeficiency virus 1; assay: Antiviral activity against clinical isolate HIV-1 92US657 infected in human PBMC cells assessed as reduction in viral transmission to TZM-bl cells pretreated for 1 hr before viral transmission and further incubated for 48 hrs by luciferase based assay; assay type: functional, cell-based; conditions: Human immunodeficiency virus 1, 92US657, PBMC; procedure, shortened: as §2
[7] = tested on: Human immunodeficiency virus 1; assay: Antiviral activity against pseudovirus HIV-1 HXB-2 harboring Env I424F mutant infected in human U87.CD4.CXCR4 cells assessed as reduction in viral infection pretreated for 30 mins before viral infection and measured after 3 days by luciferase based assay; assay type: functional, cell-based, M:B_HXB2R; procedure, shortened: as §1
[8] = tested on: Human immunodeficiency virus 1; assay: Antiviral activity against Laboratory adapted HIV-1 89.6 infected in human PBMC cells assessed as reduction in viral transmission to TZM-bl cells pretreated for 1 hr before viral transmission and further incubated for 48 hrs by luciferase based assay; assay type: functional, cell-based; conditions: Human immunodeficiency virus 1, 89.6, PBMC
[9] = Solubility in 5% DMSO at pH 7.4 at 500 uM incubated for 90 mins in shaker by spectrophotometry; assay type: physicochemical
Procedure, shortened: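 DMSO stock diluted to 500 μM in universal aqueous buffer pH 7.4 with 2 or 5% DMSO final; quadruplicate, 90 min shaking at room temperature in filter plate, vacuum filtered; filtrate in 20% acetonitrile read by UV absorbance at six wavelengths. Filtrate/standard ratio binned as ~500, 100–500 or <100 μM.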

[10] = tested on: Human immunodeficiency virus 1; assay: Antiviral activity against pseudovirus HIV-1 HXB-2 harboring Env M434I mutant infected in human U87.CD4.CXCR4 cells assessed as reduction in viral infection pretreated for 30 mins before viral infection and measured after 3 days by luciferase based assay; assay type: functional, cell-based, M:B_HXB2R; procedure, shortened: as §1
[11] = tested on: Human immunodeficiency virus 1; assay: Antiviral activity against HIV-1 ADA infected in human MOLT-4 cells assessed as reduction in viral transmission to TZM-bl cells incubated for 48 hrs by luciferase based assay; assay type: functional, organism-based; conditions: Human immunodeficiency virus 1, ADA, MOLT-4, 48 h
[12] = tested on: Human immunodeficiency virus 1; assay: Antiviral activity against pseudovirus HIV-1 HXB-2 harboring Env A204D mutant infected in human U87.CD4.CXCR4 cells assessed as reduction in viral infection pretreated for 30 mins before viral infection and measured after 3 days by luciferase based assay; assay type: functional, cell-based, M:B_HXB2R; procedure, shortened: as §1
[13] = Apparent permeability across apical to basolateral side in human Caco2 cells incubated for 2 hrs by LC-MS/MS analysis; assay type: ADME, cell-based, Caco-2; conditions: caco-2, 2 h
Procedure, shortened: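 Caco-2 monolayers grown three weeks to differentiate; compound in transport buffer pH 7.4 (glucose, 10 mM HEPES, HBSS) added apical (A-B) or basal (B-A) side, with or without 100 μM verapamil; 2 h incubation, both sides sampled. Lucifer yellow 100 μM on A side checks integrity (≤2% transport). Papp = (dQ/dt)/(C0 × A); efflux ratio = Papp(B→A)/Papp(A→B).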

[14] = tested on: Human immunodeficiency virus 1; assay: Antiviral activity against pseudovirus HIV-1 HXB-2 harboring Env L116P mutant infected in human U87.CD4.CXCR4 cells assessed as reduction in viral infection pretreated for 30 mins before viral infection and measured after 3 days by luciferase based assay; assay type: functional, cell-based, M:B_HXB2R; procedure, shortened: as §1
[15] = tested on: Human immunodeficiency virus 1; assay: Antiviral activity against pseudovirus HIV-1 HXB-2 harboring Env M475I mutant infected in human U87.CD4.CXCR4 cells assessed as reduction in viral infection pretreated for 30 mins before viral infection and measured after 3 days by luciferase based assay; assay type: functional, cell-based, M:B_HXB2R; procedure, shortened: as §1
[16] = tested on: Human immunodeficiency virus 1; assay: Antiviral activity against clinical isolate HIV-1 93RW018 infected in human PBMC cells assessed as reduction in viral transmission to TZM-bl cells pretreated for 1 hr before viral transmission and further incubated for 48 hrs by luciferase based assay; assay type: functional, organism-based; conditions: Human immunodeficiency virus 1, 93RW018, PBMC
[17] = tested on: Human immunodeficiency virus 1; assay: Antiviral activity against clinical isolate HIV-1 Ru132 infected in human PBMC cells assessed as reduction in viral transmission to TZM-bl cells pretreated for 1 hr before viral transmission and further incubated for 48 hrs by luciferase based assay; assay type: functional, cell-based; conditions: Human immunodeficiency virus 1, Ru132, PBMC; procedure, shortened: as §2
[18] = tested on: Human immunodeficiency virus 1; assay: Antiviral activity against pseudovirus HIV-1 HXB-2 harboring wild type Env infected in human U87.CD4.CXCR4 cells assessed as reduction in viral infection pretreated for 30 mins before viral infection and measured after 3 days by luciferase based assay; assay type: functional, cell-based; conditions: Human immunodeficiency virus 1, M:B_HXB2R
[19] = tested on: Human immunodeficiency virus 1; assay: Antiviral activity against clinical isolate HIV-1 BCF03 infected in human PBMC cells assessed as reduction in viral transmission to TZM-bl cells pretreated for 1 hr before viral transmission and further incubated for 48 hrs by luciferase based assay; assay type: functional, cell-based; conditions: Human immunodeficiency virus 1, BCF03, PBMC
[20] = tested on: Human immunodeficiency virus 1; assay: Antiviral activity against pseudovirus HIV-1 HXB-2 harboring Env S375Y mutant infected in human U87.CD4.CXCR4 cells assessed as reduction in viral infection pretreated for 30 mins before viral infection and measured after 3 days by luciferase based assay; assay type: functional, cell-based, M:B_HXB2R; procedure, shortened: as §1
[21] = tested on: Human immunodeficiency virus 1; assay: Antiviral activity against Laboratory adapted HIV-1 BaL infected in human PBMC cells assessed as reduction in viral transmission to TZM-bl cells pretreated for 1 hr before viral transmission and further incubated for 48 hrs by luciferase based assay; assay type: functional, cell-based; conditions: Human immunodeficiency virus 1, BaL; procedure, shortened: as §2

## COc1cnc(-n2cnc(C)n2)c2[nH]cc(C(=O)C(=O)N3CCN(C(=O)c4ccccc4)CC3)c12
[1]
  IC50: 8 nM
[2]
  IC50: 100 nM
[3]
  IC50: 230 nM
[4]
  IC50: > 1000 nM
[5]
  IC50: 100 nM
[6]
  IC50: 100 nM
[7]
  IC50: > 1000 nM
[8]
  IC50: 100 nM
[9]
  solubility kinetic at […], 500 µM: 100 µM (≈ 47.3 µg/mL)
[10]
  IC50: 8 nM
[11]
  IC50: 400 nM
[12]
  IC50: > 1000 nM
[13]
  Papp: 9.27 10^-6 cm/s
[14]
  IC50: > 1000 nM
[15]
  IC50: 50 nM
[16]
  IC50: 100 nM
[17]
  IC50: 100 nM
[18]
  IC50: 8 nM
[19]
  IC50: > 6000 nM
[20]
  IC50: > 1000 nM
[21]
  IC50: 100 nM
